Assay outcomes from PubChem.
Rows were chosen to be rich in hits. Some 3% of all compounds tested hit in one or more screens of this group.
MC4R antagonist: MC4R antagonists of cAMP signaling, primary screen, cell-based, TR-FRET, antagonist arm of biased-ligand search. MC4R-expressing cells, MTII-stimulated cAMP, LANCE TR-FRET. inhibition, % at 6.5 µM. 360,000 tested, 0.48% active. AID 540295, 2011;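 active = inhibition above its plate's cutoff, the mean of tested wells on that plate plus 3 SD, cut at about 29% in these data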;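 note: 0% = Melanotan II alone and 100% = Melanotan II plus saturating MCL0020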
Target sequence (P32245 whole entry, looked up): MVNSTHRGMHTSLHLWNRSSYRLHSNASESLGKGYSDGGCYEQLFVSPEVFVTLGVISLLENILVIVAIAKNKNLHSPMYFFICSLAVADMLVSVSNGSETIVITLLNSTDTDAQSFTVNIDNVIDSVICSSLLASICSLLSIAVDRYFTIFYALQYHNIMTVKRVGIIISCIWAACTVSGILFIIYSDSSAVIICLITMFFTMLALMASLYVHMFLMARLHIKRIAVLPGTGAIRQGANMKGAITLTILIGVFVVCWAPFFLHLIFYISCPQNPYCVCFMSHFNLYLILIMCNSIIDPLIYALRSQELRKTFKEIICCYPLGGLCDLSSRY
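Material: human MC4R-expressing U2OS cells. Probe or stimulus: Melanotan II challenge. Dosing: 6.5 µM single dose. Times: 30-min compound, 1-h challenge, 1-h detection, room temperature. Technique: TR-FRET with Eu-cAMP and labeled anti-cAMP, 671 nm. Replication: singlicate.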
Beta2AR agonist: beta2AR agonists driving receptor internalization, primary screen, cell-based, FAP fluorogen, flow cytometry. Beta-2 adrenergic receptor (Homo sapiens), P07550. Am2.2-beta2AR cells. response, % (test concentration not listed). 340,000 tested, 0.43% active. AID 504454, 2011;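 active = response above a set limit, near 3 SD of response in nonfluorescent compounds, cut at about 42% in these data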
Target sequence (P07550 whole entry, looked up): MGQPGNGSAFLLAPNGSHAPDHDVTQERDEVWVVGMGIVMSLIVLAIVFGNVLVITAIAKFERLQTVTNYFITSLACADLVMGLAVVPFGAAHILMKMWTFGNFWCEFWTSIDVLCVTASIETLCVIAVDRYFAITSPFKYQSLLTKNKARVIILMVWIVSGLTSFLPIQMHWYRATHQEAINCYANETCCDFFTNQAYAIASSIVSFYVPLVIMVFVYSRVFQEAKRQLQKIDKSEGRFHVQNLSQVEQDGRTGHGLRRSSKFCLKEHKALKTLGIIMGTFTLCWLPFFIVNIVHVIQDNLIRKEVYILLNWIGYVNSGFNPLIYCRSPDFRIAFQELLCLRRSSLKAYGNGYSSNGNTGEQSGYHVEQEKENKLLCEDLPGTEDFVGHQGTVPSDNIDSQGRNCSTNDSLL
MC4R ag barr: MC4R agonists recruiting beta-arrestin, primary screen, cell-based, luminescence, agonist arm of biased-ligand search | Melanocortin receptor 4 (Homo sapiens), P32245 | U2OS MC4R beta-arrestin complementation; percent of melanotan II response, DMSO zero | activation, % at 8.9 µM | 360,000 tested, 0.98% active;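 active = activation above a per-plate cutoff, the mean activation of sample wells on that plate plus 3 SD, cut at about 8% in these data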
ABHD5-PLIN5 inh: ABHD5-PLIN5 interaction inhibitors, primary screen, cell lysate, split luciferase complementation, luminescence | inhibition, % at 4 µM | AID 602281, 2012 | Split G. princeps luciferase complementation, 4 h | 360,000 tested, 0.78% active | Perilipin-5 (Homo sapiens) + 1-acylglycerol-3-phosphate O-acyltransferase ABHD5 (Homo …;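 active = inhibition above the mean inhibition across every tested compound plus 3 SD, cut at about 22% in these data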;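 note: 0% = DMSO only wells and the 100% control is not disclosed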
PfGluPho inh: PfG6PD enzyme inhibitors, primary screen, biochemical, fluorescence intensity, uHTS. glucose-6-phosphate dehydrogenase-6-phosphogluconolactonase (Plasmodium falciparum 3D7). PfGluPho enzyme, NADPH resazurin-diaphorase fluorescence. inhibition, % at 20 µM. 350,000 tested, 0.78% active;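 active = inhibition reaching at least a set limit at 20 µM in the primary screen, cut at about 59% in these data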;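 note: 0% = DMSO wells with substrate and 100% = DMSO wells lacking glucose-6-phosphate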
PfG6PD confirm: PfG6PD inhibitors, hit retest, confirmation, biochemical, fluorescence intensity, single concentration. shares compounds with PfGluPho inh. recombinant PfGluPho, NADPH-diaphorase-resazurin fluorescence. inhibition, % at 20 µM. 2,400 tested, 34% active. AID 504753, 2011;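 active = inhibition of at least 50% at 20 µM in any single replicate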;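 note: 0% = DMSO with substrate and 100% = DMSO lacking glucose-6-phosphate substrate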
Diaphorase 10uM: diaphorase inhibitors and chemical oxidizers, confirmation, counter-screen for P. falciparum G6PD inhibitor project, biochemical, fluorescence intensity, 10 µM NADPH | shares compounds with PfGluPho inh | diaphorase-coupled resazurin reduction, NADPH 10 uM | inhibition, % at 20 µM | 820 tested, 39% active | AID 504862, 2011;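 active = average inhibition reaching 50% or more with the compound at 20 µM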;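 note: resorufin red fluorescence formed as diaphorase reduces resazurin using NADPH; 0% = DMSO with enzyme and 100% = DMSO without enzyme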
Diaph ctr 30uM: diaphorase inhibitors and chemical oxidizers, confirmation, counter-screen for P. falciparum G6PD inhibitor project, biochemical, fluorescence intensity, 30 µM NADPH | inhibition, % at 20 µM | AID 504863, 2011 | 820 tested, 29% active | shares compounds with PfGluPho inh | Diaphorase/resazurin coupled assay, resorufin fluorescence;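 active = inhibition averaging 50% or more, tested at 20 µM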;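 note: 0% = DMSO with enzyme and 100% = DMSO wells lacking diaphorase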
* marks the source's active call; other numbers are inactive results; / = no result shown.

SMILES | MC4R antagonist | Beta2AR agonist | MC4R ag barr | ABHD5-PLIN5 inh | PfGluPho inh | PfG6PD confirm | others
C#CCOCCOCCOCCNc1nc(N2CCN(C(=O)CCCCCCCCCCNC(=O)Cn3cc(C[C@@H](C)O)nn3)CC2)nc(N2CCN(C(=O)CCCCCCCCCCNC(=O)[C@@H](CCC(=O)O)n3cc(CCCCCN)nn3)CC2)n1 | 7.2 | 27.6 | 0.0 | 20.4 | 8.0 | /
CCN(CC(=O)Nc1ccc2c(c1)OCCO2)C(=O)COc1cc(C)ccc1Cl | 3.4 | -1.0 | -1.8 | 14.6 | -7.3 | /
Fc1ccc(C2CCNCC2COc2ccc3c(c2)OCO3)cc1 (centres undefined) | 0.6 | 12.1 | 1.2 | 6.7 | 8.7 | /
O=C(CC(Nc1cccc(Cl)c1Cl)C(=O)OCC(=O)c1cccs1)c1ccccc1 (centres undefined) | -3.9 | 2.5 | -2.5 | 13.6 | 1.0 | /
CCC(C)c1c(NS(=O)(=O)c2ccc(C)cc2)o[nH]c1=O (centres undefined) | 2.1 | -0.7 | -1.7 | 7.9 | 31.5 | /
CC(=O)Nc1ccc(Nc2nc3ccccc3n3cnnc23)cc1 | 8.5 | -12.9 | -1.3 | 0.2 | 9.0 | /
CN1CCn2cnc(C(=O)N[C@@H](Cc3ccccc3)C(=O)OC(C)(C)C)c2C1=O | 4.9 | / | -0.1 | -7.7 | 10.7 | /
O=C(CCSCCC(=O)NN=Cc1cccc(Cl)c1)NN=Cc1cccc(Cl)c1 | -1.3 | -1.9 | 0.3 | 0.2 | 86.1* | 88.1* | Diaphorase 10uM=79.3*;Diaph ctr 30uM=66.3*
Cc1cc(N2CCCC(C(=O)Nc3cccc(Cl)c3)C2)n2ncnc2n1 (centres undefined) | 2.7 | -2.4 | -1.6 | 2.6 | 8.8 | /
O=C1C(=O)c2c(ccc3ccccc23)-c2ccccc21 | 9.8 | 8.7 | 2.8 | -28.6 | 62.0* | 16.8
Cc1nnc(N/N=C/c2cc(C)n(-c3ccc(F)cc3)c2C)n1N | -14.8 | -2.7 | -0.9 | -17.6 | 77.9* | 44.6
Cc1cc(C)cc(NC(=S)NN)c1 | 4.1 | 0.6 | -0.1 | -3.0 | -4.1 | /
Cc1cc2nc(/C(C#N)=C\c3ccc(-c4ccccc4C(=O)O)o3)[nH]c2cc1C | 9.2 | -2.1 | -1.9 | 3.1 | 59.6* | 46.1
COc1ccc2oc(C)c(C(=O)c3ccc([N+](=O)[O-])cc3)c2c1 | 13.8 | -6.1 | -1.8 | -2.1 | 67.1* | 15.0
CN1/C(=N\O)c2cccc3cccc1c23 | -7.7 | 25.6 | 0.2 | -18.3 | 76.2* | 46.2
O=C(O)COn1c(-c2ccc(Cl)cc2)nc2ccc(Cl)cc21 | 6.5 | -0.2 | -1.2 | -2.1 | 60.3* | 35.5
CC(=O)N(Cc1ccc(F)cc1)C1=C(NCc2ccccc2)C(=O)c2ccccc2C1=O | -5.0 | 17.9 | -1.0 | -11.9 | 70.8* | 45.9
COc1ccc2nc3cc(Cl)ccc3c(Nc3ccc(O)c(CN4CCN(C)CC4)c3)c2c1 | -14.9 | 10.4 | -1.2 | 5.9 | 108.7* | 45.0* | Diaphorase 10uM=33.1;Diaph ctr 30uM=39.9
Fc1cccc(Cl)c1CNc1ccc(N2CCCC2)cc1 | 6.2 | 3.5 | -1.8 | -4.9 | 106.4* | 87.1* | Diaphorase 10uM=2.4;Diaph ctr 30uM=2.0
CCN(CC)C(=O)/C=C/c1ccc(OC)c(S(=O)(=O)N2CCCCC2)c1 | 13.1 | -3.1 | -2.5 | -3.7 | 21.6 | /
COn1c(-c2ccc(Cl)cc2)nc2ccc(Cl)cc21 | 4.2 | -9.9 | 2.5 | -16.4 | 65.6* | 7.7
O=c1c2ccccc2sn1-c1ccc(S(=O)(=O)N2CCCC2)cc1 | -1.6 | -5.9 | -2.4 | -28.1 | 111.3* | 104.7* | Diaphorase 10uM=-8.9;Diaph ctr 30uM=-4.8
COc1cc(C(=O)O/N=C2/C=C(C)C(=O)C=C2C)cc(OC)c1OC | 12.7 | -1.6 | -1.4 | 2.2 | 61.2* | 56.6* | Diaphorase 10uM=26.8;Diaph ctr 30uM=8.0
COc1cc(N=c2ssnc2Cl)cc(OC)c1 | 15.2 | 30.2 | 0.7 | -2.4 | 78.3* | 65.3* | Diaphorase 10uM=-33.8;Diaph ctr 30uM=-23.4
C=CSc1sc(Cl)c(N2CCOCC2)c1[N+](=O)[O-] | 0.4 | -207.0 | -0.1 | 1.4 | 3.7 | /
SMILES | MC4R antagonist | Beta2AR agonist | MC4R ag barr | ABHD5-PLIN5 inh | PfGluPho inh | PfG6PD confirm | others
CCc1ccc(C2CC(=O)N3CN(c4ccccc4)CSC3=C2C#N)cc1 (centres undefined) | 10.2 | -5.1 | 0.5 | -17.2 | 77.7* | 9.1
O=C1C=C(N2CCOCC2)c2ccccc2C1=O | -25.0 | 8.4 | 0.5 | -17.4 | 71.2* | 54.2* | Diaphorase 10uM=72.8*;Diaph ctr 30uM=83.0*
COc1ccccc1NC(=O)Nc1sccc1-c1nc2ccccc2s1 | 3.0 | -6.7 | 3.1 | -21.0 | 78.3* | 21.8
Cc1no[n+]([O-])c1COc1cccc(/C=N/Nc2nncn2N)c1 | -7.2 | -5.0 | -1.5 | -26.2 | 100.1* | 54.6* | Diaphorase 10uM=41.5;Diaph ctr 30uM=27.1
CCc1cccc(NC(=O)c2cnn(-c3ccccc3)c2C)c1 | -2.4 | -0.7 | -1.0 | 1.6 | 49.5 | /
COc1ccc(C)cc1NS(=O)(=O)c1ccc(NC(=O)CN(c2cc([N+](=O)[O-])ccc2C)S(C)(=O)=O)cc1 | 19.2 | 1.9 | -1.2 | 21.2 | -8.5 | /
O=C(CN1C(=O)C2C3C=CC(C3)C2C1=O)OCC(=O)c1ccc([N+](=O)[O-])cc1 (centres undefined) | 1.9 | 5.2 | 2.4 | -27.0 | 59.4* | 59.9* | Diaphorase 10uM=-1.1;Diaph ctr 30uM=-4.3
NC(=O)C1CCCN(C(=S)Nc2cccc3ccccc23)C1 (centres undefined) | -2.0 | 3.9 | -0.7 | -13.9 | 6.5 | /
COc1ccc(CSc2nnnn2-c2ccccc2)cc1 | 4.2 | -3.2 | -0.6 | -0.8 | -12.1 | /
Cc1cc2cc(CN(Cc3ccc4c(c3)OCO4)C(=O)c3ccco3)c(=O)[nH]c2cc1C | 6.1 | -2.8 | -1.6 | 2.4 | 81.6* | 38.2
Cc1cc(-n2c(C)cc(C(=O)COc3ccc4ccc(=O)oc4c3)c2C)no1 | 0.3 | -11.2 | -1.1 | 1.0 | 89.4* | 38.9
COc1ccc(C(=O)OCC(=O)N2CCCC2=O)c(OC)c1 | -4.7 | 4.2 | 5.1 | 13.3 | -7.2 | /
CC(C)(C)OC(=O)N[C@@H](Cc1ccccc1)[C@H](O)c1ccco1 | 2.0 | 2.3 | -0.4 | 0.4 | 9.8 | /
